The source of these data is ChEMBL document CHEMBL1156347, “Immunomodulatory constituents from an Ascomycete, Eupenicillium crustaceum, and revised absolute structure of macrophorin D” (J Nat Prod, 2001).

Experiment [1] can be described thus: Immunosuppressant activity in mouse B cells assessed as inhibition of LPS-induced cell proliferation. The format is functional, cell-based. A digest of the protocol:
(§1)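 Splenic lymphocytes from male BALB/c mice aged 7-11 weeks, stimulated with concanavalin A (T cells) or LPS (B cells). Proliferation read as formation of MTT-formazan from exogenous MTT in the lymphocytes. Seven concentrations tested, each point the mean of 3 experiments. IC50 read from the concentration-versus-proliferation curve.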

Experiment [2] is described as follows: Immunosuppressant activity in mouse T cells assessed as inhibition of concanavalin A-induced cell proliferation. Type of experiment: functional, cell-based. An outline of the steps:
as §1

A further experiment relates to T-cell. Briefly: Ratio of IC50 for mouse T cells proliferation to IC50 for mouse B cells proliferation. The format is functional.

≈ marks a conversion by molar mass, not a printed value.

In general, IC50 refers to the point on the concentration scale where inhibition reaches its midpoint.

As to `Cn1cnc([N+](=O)[O-])c1Sc1ncnc2[nH]cnc12` [AZATHIOPRINE], the half-maximal inhibitory concentration (IC50) in experiment [1] and in experiment [2] was 2.7 µg/mL (≈ 9.74 µM) each time.

Consider `C=C1CC[C@H]2C(C)(C)CCC[C@]2(C)[C@H]1C[C@@]12O[C@@H]1C(=O)C(COC(=O)C[C@@](C)(O)CC(=O)O)=CC2=O`, for which the values for the IC50 in experiment [1] and in experiment [2] were 2 µg/mL (≈ 3.98 µM) and 4.5 µg/mL (≈ 8.95 µM), respectively. Moreover, the “Ratio IC50” value with T-cell turned out to be 2.

`C=C1CC[C@H]2C(C)(C)CCC[C@]2(C)[C@H]1C[C@@]12O[C@@H]1C(=O)C(CO)=CC2=O`: the results for the IC50 in experiment [1] and in experiment [2] were 0.25 µg/mL (≈ 0.697 µM) and 0.5 µg/mL (≈ 1.39 µM), respectively. For the same molecule, the “Ratio IC50” value in the experiment with T-cell amounted to 2.

Turning to `C=CC[C@@H]1/C=C(\C)C[C@H](C)C[C@H](OC)[C@H]2O[C@@](O)(C(=O)C(=O)N3CCCC[C@H]3C(=O)O[C@H](/C(C)=C/[C@@H]3CC[C@@H](O)[C@H](OC)C3)[C@H](C)[C@@H](O)CC1=O)[C@H](C)C[C@@H]2OC` [TACROLIMUS ANHYDROUS], the values for the IC50 in experiment [1] and in experiment [2] were 0.0016 µg/mL (≈ 0.00199 µM) and 1.5e-05 µg/mL (≈ 1.87e-05 µM), respectively.
